Data reported in PubChem BioAssay.
Activity calls are given as the source filed them.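 Rule for the calls, unless noted: active = viability at or under a set limit in both replicates, limit being median viability minus 3 SD (cut at about 48% in these data, passing the limit was not always enough); inconclusive = at or under the limit in just one replicate; inactive = at or above the limit in both replicates.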

Tests used:
[1] = molecular target: Pantothenate synthetase (Mycobacterium tuberculosis (strain ATCC 25618 / H37Rv)) (UniProt P9WIL5); test: Coupled enzyme confirmation of inhibitors against recombinant Mtb PanC (AID 375; call rule not given here;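 note: 0% = full reaction with vehicle and 100% = no enzyme background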); settings: coupled enzyme assay; at 10 µM, stronger effect = higher value
[2] = Her2 expression decrease, cell viability multiplex – SKBR3 breast tumor cells, AlphaScreen, ATP viability, primary screen (AID 461;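 active = Her2 level under about 52% in both replicate screens, with viability over 70% of control, limit read from the data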;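 for Her2 level: lower value means less Her2 protein in the cells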;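 for viability: percent of carrier control wells set as 100% viability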); settings: SKBR3 Her2 protein level, 18-24 h, measured here: SKBR3 viability, ATP luminescence, at 10 µM
[3] = molecular target: Receptor tyrosine-protein kinase erbB-2 (Homo sapiens) (UniProt P04626); test: as above; settings: 18-24 h, at 10 µM, stronger effect = lower value
[4] = reduced viability of SK-BR-3 breast cancer cells – cell-based, 24 h, human, pilot screen (AID 572;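 active = viability at or below 10% of carrier control in both of two separate runs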;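 note: compound exposure lasted between 18 and 24 h rather than exactly 24 h; 100% = carrier-treated control wells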); settings: SK-BR-3 viability, CellTiter-Glo luminescence, at 10 µM, stronger effect = lower value
[5] = HUVEC growth inhibition – cell-based, human, primary screen (AID 575;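 active = viability at or below 30% in both replicate assays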;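 note: 100% = median of untreated cell wells with 0.1% DMSO on each plate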); settings: HUVEC proliferation, CellTiter-Glo luminescence, 72 h; at 10 µM; stronger effect = lower value
Summary of the method: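 Test system – primary HUVEC, no more than 12 passages · Dosing – one dose, 10 µM final, 0.1% DMSO · Times – 72 h treatment at 37 °C · Measured by – ATP-based CellTiter-Glo luminescent read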

[6] = H69AR cell proliferation blockers – human, duplicate replicates, primary screen (AID 580); settings: H69AR lung tumor cells viability, ATP luminescence, 72 h; at 10 µM; stronger effect = lower value;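 note: 100% = mean luminescence of untreated wells and 0% = no signal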
[7] = MRP1 drug-resistance reversers in H69AR cells – cell-based, doxorubicin co-treatment, pilot screen (AID 601;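 active = viability loss from added drug above about 55%, and viability with drug at most 40%, in both replicates, limit read from the data, passing the limit was not always enough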); settings: CellTiter-Glo, 72 h, at 10 µM; for differential viability (reversal): stronger effect = higher value
[8] = yeast transport mutant growth inhibition pilot in 384-well plates, post-Golgi transport modulator project (AID 636; in the data active = inhibition above about 31%); settings: absorbance 615 nm, about 18 h, stronger effect = higher value
[9] = growth suppression of yeast trafficking mutant, preliminary HTS, modulators of trafficking downstream of Golgi apparatus project, 1536-format plate, OD 615 nm (AID 637; in the data active = inhibition above about 30%); settings: yeast transport mutant growth, absorbance 615 nm, 18 h; stronger effect = higher value
[10] = H69AR cells + 2 uM doxorubicin, measured here: viability with 2 uM doxorubicin, stronger effect = lower value
[11] = H69AR cells, compound alone cytotoxicity

Chain of Receptor tyrosine-protein kinase erbB-2 (Homo sapiens) (P04626 whole entry, looked up): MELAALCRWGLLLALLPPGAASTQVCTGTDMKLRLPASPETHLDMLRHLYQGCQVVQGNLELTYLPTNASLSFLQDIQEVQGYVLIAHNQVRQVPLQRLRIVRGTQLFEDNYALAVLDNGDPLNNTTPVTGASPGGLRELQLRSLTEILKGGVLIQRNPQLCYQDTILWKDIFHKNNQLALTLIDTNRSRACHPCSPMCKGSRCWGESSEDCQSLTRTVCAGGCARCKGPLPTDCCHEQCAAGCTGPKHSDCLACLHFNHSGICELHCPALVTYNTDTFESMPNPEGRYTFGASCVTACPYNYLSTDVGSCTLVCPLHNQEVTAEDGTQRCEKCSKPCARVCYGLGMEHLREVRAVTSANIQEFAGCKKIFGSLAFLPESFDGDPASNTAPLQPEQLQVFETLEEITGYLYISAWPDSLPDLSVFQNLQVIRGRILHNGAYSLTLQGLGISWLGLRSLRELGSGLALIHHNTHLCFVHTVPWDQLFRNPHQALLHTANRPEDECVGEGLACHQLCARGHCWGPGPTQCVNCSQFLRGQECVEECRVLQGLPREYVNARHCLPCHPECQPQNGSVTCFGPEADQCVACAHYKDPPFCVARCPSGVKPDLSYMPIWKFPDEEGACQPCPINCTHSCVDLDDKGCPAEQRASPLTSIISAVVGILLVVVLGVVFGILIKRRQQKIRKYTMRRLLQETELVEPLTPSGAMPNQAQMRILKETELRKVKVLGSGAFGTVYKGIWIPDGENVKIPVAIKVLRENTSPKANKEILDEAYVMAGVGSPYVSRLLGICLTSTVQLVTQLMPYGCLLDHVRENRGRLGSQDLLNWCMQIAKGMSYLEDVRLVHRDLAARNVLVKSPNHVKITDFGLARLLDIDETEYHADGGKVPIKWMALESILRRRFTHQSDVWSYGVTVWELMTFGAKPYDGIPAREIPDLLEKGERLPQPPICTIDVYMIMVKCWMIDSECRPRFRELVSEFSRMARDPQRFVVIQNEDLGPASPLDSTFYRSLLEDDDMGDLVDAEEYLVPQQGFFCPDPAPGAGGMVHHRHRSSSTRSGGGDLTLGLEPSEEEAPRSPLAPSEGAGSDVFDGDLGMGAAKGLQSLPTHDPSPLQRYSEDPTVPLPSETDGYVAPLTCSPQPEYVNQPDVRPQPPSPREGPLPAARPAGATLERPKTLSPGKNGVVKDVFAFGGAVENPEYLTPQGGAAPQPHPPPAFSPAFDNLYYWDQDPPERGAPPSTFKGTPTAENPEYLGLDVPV
Chain of Pantothenate synthetase (Mycobacterium tuberculosis (strain ATCC 25618 / H37Rv)) (P9WIL5 whole entry, looked up): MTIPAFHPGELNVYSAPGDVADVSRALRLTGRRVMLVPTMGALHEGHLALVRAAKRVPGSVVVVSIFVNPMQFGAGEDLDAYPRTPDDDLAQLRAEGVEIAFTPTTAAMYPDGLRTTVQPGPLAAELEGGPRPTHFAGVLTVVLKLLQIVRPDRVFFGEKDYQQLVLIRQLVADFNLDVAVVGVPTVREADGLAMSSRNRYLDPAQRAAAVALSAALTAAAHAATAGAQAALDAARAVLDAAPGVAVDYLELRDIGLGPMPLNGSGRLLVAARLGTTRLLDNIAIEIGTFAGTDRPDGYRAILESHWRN

| Compound | inhibition [1] | viability [2] | Her2 level [3] | viability [4] | viability [5] | viability [6] | differential viability (reversal) ([7]; H69AR cells + 2 uM doxorubicin) | viability [7, 10] | viability [7, 11] | inhibition [8] | inhibition [9] |
| --- | --- | --- | --- | --- | --- | --- | --- | --- | --- | --- | --- |
| O=c1[nH]c(=O)n(CCc2ccccc2)c(O)c1C=NCCN1CCNCC1 | 6% (inactive) | 99% | 91.5% (inactive) | 99% (inactive) | 108% (inactive) | 93% (inactive) | 1.67% (inactive) | 91.3% | 93% | -1.58% (inactive) | 5.16% (inactive) |
| CC(C)=CCSc1nnc([C@@H](N)Cc2c[nH]c3ccccc23)o1 | 7% (inactive) | 102% | 110% (inactive) | 102% (inactive) | 75.4% (inactive) | 94% (inactive) | 2.83% (inactive) | 91.2% | 94% | -0.27% (inactive) | -8.39% (inactive) |
| CCOc1cc2[nH]c(=S)n(CCCC(=O)N3CCC4(CC3)OCCO4)c(=O)c2cc1OCC | 0% (inactive) | 88.5% | 85.5% (inactive) | 88.5% (inactive) | 78.2% (inactive) | 89.2% (inactive) | -4% (inactive) | 93.2% | 89.2% | -4.59% (inactive) | -4.75% (inactive) |
| CC(C)C(=O)c1cn(Cc2ccccc2C#N)c2ccccc12 | 8% (inactive) | 98% | 100% (inactive) | 98% (inactive) | 97% (inactive) | 82.8% (inactive) | -7.5% (inactive) | 90.3% | 82.8% | -4.53% (inactive) | 3.97% (inactive) |
| CCOc1ccc(-n2c(O)c(C=NCCN3CCNCC3)c(=O)[nH]c2=O)cc1 | 3% (inactive) | 102% | 77.5% (inactive) | 102% (inactive) | 100% (inactive) | 89% (inactive) | -4.71% (inactive) | 93.8% | 89% | -1.58% (inactive) | -3.71% (inactive) |
| N#Cc1ccccc1Cn1cc(C(=O)c2ccco2)c2ccccc21 | 0% (inactive) | 98.5% | 96% (inactive) | 98.5% (inactive) | 105% (inactive) | 82% (inactive) | -3.02% (inactive) | 85% | 82% | -4.32% (inactive) | 14.5% (inactive) |
| CC(=NCc1cccnc1)c1c(O)n(Cc2ccccc2)c(=O)[nH]c1=O | 1% (inactive) | 91.5% | 90.5% (inactive) | 91.5% (inactive) | 92.6% (inactive) | 93.5% (inactive) | -4.79% (inactive) | 98.3% | 93.5% | -0.27% (inactive) | 2.95% (inactive) |
| Nc1ccc(C2(c3ccc(N)cc3)CN3CCC2CC3)cc1 | 0% (inactive) | 120% | 88% (inactive) | 120% (inactive) | 85.5% (inactive) | 106% (inactive) | 6.37% (inactive) | 100% | 106% | -5.75% (inactive) | 0% (inactive) |
| COc1ccc(OC)c(C(O)C(C)N)c1 (stereo not given) | 0% (inactive) | 104% | 118% (inactive) | 104% (inactive) | 108% (inactive) | 98.1% (inactive) | -7.17% (inactive) | 105% | 98.1% |  |  |
| O=C(NCc1ccccn1)c1ccccc1Cl | 0% (inactive) | 91.5% | 76.5% (inactive) | 91.5% (inactive) | 91.2% (inactive) | 98% (inactive) | 16.5% (inactive) | 81.5% | 98% | -7.95% (inactive) | 0.63% (inactive) |
| CCC(=NCCCN1CCOCC1)c1c(O)n(Cc2ccccc2)c(=O)[nH]c1=O | 0% (inactive) | 108% | 107% (inactive) | 108% (inactive) | 84.3% (inactive) | 89.2% (inactive) | -1.53% (inactive) | 90.7% | 89.2% | -5.41% (inactive) | -5.56% (inactive) |
| COc1ccc(C(=O)C(C)(C)NO)cc1 | 0% (inactive) | 108% | 100% (inactive) | 108% (inactive) | 99.9% (inactive) | 86.5% (inactive) | -2.28% (inactive) | 88.8% | 86.5% | -6.49% (inactive) | 0.48% (inactive) |
